Runt-CBFb FRET – inhibitors of RUNX1 Runt–CBFb binding, primary screen, biochemical, FRET, Cerulean-Runt, Venus-CBFb, uHTS | Runt-related transcription factor 1 (Homo sapiens) + Core-binding factor subunit beta … | inhibition, % at 20 µM | actives 0.46% (n = 220,000) | AID 1496, 2009 | Cerulean-Runt/Venus-CBFb FRET ratio 530/480, 1 h;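 active means inhibition over about 50% at 20 µM in the single-dose screen, limit read from the data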;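 further: 0% = DMSO wells and 100% = excess unlabeled CBFb competitor control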
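Measured by: fluorescence energy transfer, 422 nm excitation, 530/480 nm emission; test system: Cerulean-tagged RUNX1 Runt domain (FRET donor) fusion protein; buffer or medium: Tris pH 7.5 buffer with BSA; compound: one dose, 20 µM compound, 1% DMSO; times: two 1 h room-temperature incubations shielded from light; benchmarks: unlabeled CBFb 5 µM, positive control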
L929 necroptosis – inhibitors of zVAD-triggered necroptosis, primary screen, L929 cells; actives 0.38% (n = 220,000); AID 1377, 2008; L929 zVAD necroptosis rescue, ATP luminescence, 24 h; with zVAD 60 µM; viability rescue, % at 10 µM;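 active means activation, scaled between plate controls, above about 75%, limit read from the data; inactive means activation under that limit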;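 further: 0% = zVAD with DMSO and 100% = DMSO alone without zVAD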
TNF necrop inh – inhibitors of TNF-alpha triggered necroptosis, primary screen, cell-based, Jurkat FADD-/-, single concentration | Jurkat FADD-/- TNF necroptosis rescue, ATP luminescence, 24 h; 0 = TNF only, 100 = no-TNF cells | activation (protection from cell death), % at 10 µM | actives 0.068% (n = 220,000) | AID 463075, 2010;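 active means activation, meaning protection from cell death, of at least 50% relative to plate controls; inactive means activation below 50%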;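 further: necroptosis triggered by 40 ng/mL TNF-alpha added together with compound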
Runt-SMMHC FRET – inhibitors of RUNX1 Runt–CBFb-SMMHC binding, primary screen, biochemical, FRET, Cerulean-Runt, Venus-CBFb-SMMHC, uHTS. actives 0.74% (n = 220,000). Runt-related transcription factor 1 (Homo sapiens) + Core-binding factor subunit beta …. Cerulean-Runt/Venus-CBFb-SMMHC FRET ratio 530/480, 1 h. inhibition, % at 20 µM;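 active means mean inhibition across duplicate retests at 20 µM reaching about 50%, limit read from the data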;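 further: 0% = DMSO wells and 100% = wells with excess untagged CBFb-SMMHC; inhibitors lower the FRET ratio by blocking Runt binding to CBFb-SMMHC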
Hck-Nef inh – inhibitors of Nef-activated human Hck kinase, primary screen, biochemical, Z-Lyte FRET, 384-well, Hck-YEEI. Tyrosine-protein kinase HCK (Homo sapiens), P08631. Recombinant Hck-YEEI plus Nef, Z-Lyte FRET kinase assay. inhibition, % at 20 µM. actives 0.68% (n = 220,000);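 active means Hck-Nef kinase inhibition above about 50%, limit read from the data; inactive means inhibition below that limit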;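 further: 0% = DMSO with Hck plus Nef and 100% = Hck alone without Nef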
Target sequence (P08631 whole entry, looked up): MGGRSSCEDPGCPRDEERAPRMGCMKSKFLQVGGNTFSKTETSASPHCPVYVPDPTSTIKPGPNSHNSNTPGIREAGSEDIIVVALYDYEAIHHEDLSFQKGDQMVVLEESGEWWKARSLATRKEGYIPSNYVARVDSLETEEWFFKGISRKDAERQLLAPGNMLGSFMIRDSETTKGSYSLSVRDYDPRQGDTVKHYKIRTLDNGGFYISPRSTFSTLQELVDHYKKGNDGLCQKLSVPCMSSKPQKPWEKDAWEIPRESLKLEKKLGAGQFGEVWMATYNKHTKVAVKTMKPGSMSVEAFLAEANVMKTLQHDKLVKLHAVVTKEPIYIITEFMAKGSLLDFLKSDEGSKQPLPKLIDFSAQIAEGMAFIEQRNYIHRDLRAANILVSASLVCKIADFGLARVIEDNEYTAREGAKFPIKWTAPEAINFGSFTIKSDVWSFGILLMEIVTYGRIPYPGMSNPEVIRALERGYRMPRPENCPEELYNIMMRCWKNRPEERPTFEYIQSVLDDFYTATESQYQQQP
RanGTP-Impb inh – inhibitors of RanGTP-importin-beta interaction, primary screen, biochemical, FRET, CFP-Ran, YFP-importin-beta, homogeneous. Ran GTPase (GTP-bound) - importin-beta complex. actives 1.1% (n = 300,000). inhibition, % (no concentration beside the values). cell-free CFP-Ran/YFP-importin-beta FRET ratio. AID 2216, 2009;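 active means more than half of the replicate wells show a fall in the fluorescence ratio signal beyond about 16%, limit read from the data, passing the limit was not always enough; inconclusive means exactly half of the replicate wells pass the set limit; inactive means fewer than half of replicates pass the limit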;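 further: 0% = DMSO wells and 100% = Ran loaded with GDP instead of GTP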
* hit, by the source's call; ? = inconclusive; . = no result shown. The list is not random: actives were taken first. Their share in the collection is about 2.1%.

SMILES	Runt-CBFb FRET	L929 necroptosis	TNF necrop inh	Runt-SMMHC FRET	Hck-Nef inh	RanGTP-Impb inh
COc1ccccc1-n1c(N)c(C(=O)NCC2CCCO2)c2nc3ccccc3nc21 (stereo unspecified)	-6	66	1	2	46	57*
COCCNC(=O)/C(C#N)=C1\N=C(NC(=O)c2cccs2)c2ccccc21	.	.	.	.	.	1
Cc1cccc(NS(=O)(=O)c2csc(C(N)=O)c2)c1C	.	.	.	.	.	-1
CSc1cccc(NC(=O)CSc2nc3ccccc3o2)c1	0	0	-2	-5	0	4
CCCCn1c(=NC(=O)c2ccco2)c(C(=O)OCC)cc2c(=O)n3cccc(C)c3nc21	10	-2	-14	82*	34	123*
O=C(c1ccc([N+](=O)[O-])cc1)N1CCSC1c1ccccc1Cl (stereo unspecified)	1	-1	51*	-3	1	-1
Cc1ccc(-c2nn3cnnc3c3ccccc23)cc1	0	0	-3	-2	22	3
CNC(=O)c1c[nH]c2ccc(S(=O)(=O)Nc3cccc(SC)c3)cc2c1=O	.	.	.	.	.	3
Cc1cccc2cc(C#N)c(N3CCC(O)CC3)nc12	36	2	-1	71*	15	29*
CCOc1cc(C2C3=C(CCCC3=O)N(CC(=O)O)C3=C2C(=O)CCC3)ccc1OC	.	.	.	.	.	-1
Cc1ccccc1Nc1nc(N)nc(COC(=O)[C@@H](NC(=O)c2ccccc2Cl)C(C)C)n1	.	.	.	.	.	-2
CN1CCc2c(sc(NC(=O)C3COc4ccccc4O3)c2C(N)=O)C1 (stereo unspecified)	.	.	.	.	.	182*
O=C(CC1SC(N2CCCC2)=NC1=O)Nc1ccc(C(=O)N2CCN(c3cccc(Cl)c3)CC2)cc1 (stereo unspecified)	.	.	.	.	.	3
Nc1ccc2nc(SCc3cccc(F)c3)sc2c1	1	1	-15	-1	22	1
CC(=O)Nc1ccc2c3c(cccc13)C(=O)N(c1ccccc1)C2=O	21	1	1	87*	8	73*
COc1ccccc1N1CCN(CC(O)COc2c(OC)cccc2OC)CC1 (stereo unspecified)	-1	1	2	1	-2	24*
CC(=O)N1CCc2c(sc(NC(=O)C3COc4ccccc4O3)c2C(N)=O)C1 (stereo unspecified)	.	.	.	.	.	5
N=c1c(S(=O)(=O)c2ccccc2)cc2c(=O)n3ccccc3nc2n1CCCN1CCOCC1	.	.	.	.	.	155*
Cc1ccccc1NC(=O)CSc1nc2ccccc2c2nc(CCn3cncc3C)nn12	-1	-1	3	0	-3	?
COc1cc(NC(C)=O)ccc1NC(=O)c1cc2ccccc2o1	.	.	.	.	.	2
Nc1c2c(nc3sc4c(c13)CCCC4)CCCCCC2	0	1	6	-1	59*	-8
CCOC(=O)c1c(NC(=O)CSc2nnc(C)s2)sc2c1CCN(C)C2	79*	0	-1	135*	6	27*
CCC(CO)(CO)N(CC(=O)Nc1ccc(OC)cc1)CC(=O)Nc1ccc(OC)cc1	.	.	.	.	.	28*
